# Sampled rows, rich in hits. Any-hit rate of the full collection: about 5.8%.
# GASC1 inh: inhibitors of GASC-1 (KDM4C) histone demethylase, primary screen, biochemical, single concentration HTS; AID 720574, 2013; 96,000 compounds, 0.15% hits; GST-KDM4C 2-372, H3K9me3 peptide, LANCE TR-FRET; inhibition, % at 12.5 µM;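 active = mean replicate inhibition above about 25%, with at least 55% of replicates also reaching it, limit read from the data, passing the limit was not always enough; inconclusive = only one of those two conditions met; inactive = neither condition met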
#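 reagent = H3K9me3 peptide substrate, Fe(II), 2-oxoglutarate | system = GST-tagged GASC-1 (JMJD2C) catalytic fragment, aa 2-372 | amount = enzyme final amount 10 nM | read-out = Fall in 671/618 emission ratio as inhibition | medium = HEPES buffer, pH 7.5, plus ascorbate | schedule = 30 min reaction, 60 min detection, RT | measured by = LANCE TR-FRET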
# Pf Dd2 inh: P. falciparum Dd2 growth inhibitors, primary screen, SYBR Green fluorescence, single dose replicates; 72 h; active compounds read low; activity change, % at 10 µM; 94,000 compounds, 2.3% hits; AID 1159554, 2015; in the data active = activity change below about -80%; inconclusive = no clear call, values can overlap the other calls
# T cruzi growth-1: T. cruzi intracellular proliferation inhibitors, primary screen, cell-based, beta-gal Tulahuen parasites, NIH3T3 host, luminescence. AID 624255, 2012. T. cruzi beta-gal in NIH3T3, GalScreen luminescence, 90 h. 77,000 compounds, 5.9% hits. inhibition, % at 8.34 µM;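 active = mean inhibition above about 93%, with at least 55% of replicates each passing it, limit read from the data, passing the limit was not always enough; inconclusive = only one of those two conditions holds; inactive = neither condition holds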
# IDH1 mut inh: inhibitors of IDH1 R132H reductase, primary screen, biochemical, plate reader, single point | Isocitrate dehydrogenase [NADP] cytoplasmic (Homo sapiens), O75874 | 70,000 compounds, 0.18% hits | AID 624101, 2012 | diaphorase/resazurin fluorescence, 60 min | inhibition, % at 10 µM; in the data active = inhibition above about 34%; inconclusive = no clear call, values can overlap the other calls; inactive = below about 11%;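 note: 0% = DMSO and 100% = no enzyme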
# Target sequence (O75874 whole entry R132H): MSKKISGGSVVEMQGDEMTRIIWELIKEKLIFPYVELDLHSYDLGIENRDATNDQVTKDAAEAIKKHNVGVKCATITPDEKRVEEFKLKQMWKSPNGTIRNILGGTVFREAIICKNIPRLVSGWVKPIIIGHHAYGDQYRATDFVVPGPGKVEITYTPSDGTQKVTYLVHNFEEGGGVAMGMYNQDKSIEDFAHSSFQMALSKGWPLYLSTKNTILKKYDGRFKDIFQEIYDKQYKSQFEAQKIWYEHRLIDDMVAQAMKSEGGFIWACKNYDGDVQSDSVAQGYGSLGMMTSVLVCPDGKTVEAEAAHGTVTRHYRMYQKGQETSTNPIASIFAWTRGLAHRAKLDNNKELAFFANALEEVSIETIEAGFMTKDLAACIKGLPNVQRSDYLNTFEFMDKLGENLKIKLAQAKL
# T cruzi growth-2: T. cruzi intracellular proliferation inhibitors, confirmation, cell-based, NIH3T3 host, beta-gal parasite, luminescence, cherry-pick; inhibition, % at 8.35 µM; T. cruzi beta-gal in NIH3T3, GalScreen luminescence, 90 h; shares compounds with T cruzi growth-1; AID 651739, 2012; 5,600 compounds, 72% hits;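 active = mean replicate inhibition above about 95% and at least 55% of replicates individually reaching it, limit read from the data; inconclusive = only one of the two criteria is met; inactive = neither criterion is met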
# T cruzi growth-3: inhibitors of intracellular T. cruzi replication, confirmation, NIH3T3 host cells, beta-gal parasites, cherry-pick, set 2. shares compounds with T cruzi growth-1. T. cruzi beta-gal in NIH3T3, GalScreen luminescence, 90 h. inhibition, % at 2.09 µM. 5,600 compounds, 21% hits. AID 651740, 2012;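 active = mean inhibition above about 95%, with at least 55% of replicates also reaching it, limit read from the data; inconclusive = meets just one of the two conditions; inactive = meets neither condition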;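 note: plate controls were neutral control median for no effect and positive control median for full effect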
# NIH3T3 tox: cytotoxicity in mouse NIH/3T3 fibroblasts, confirmation, cytotoxicity control for T. cruzi proliferation inhibitor project, cell-based, cherry-pick, single point. NIH/3T3 viability, CellTiter-Glo ATP luminescence, 90 h. 5,600 compounds, 14% hits. shares compounds with T cruzi growth-1. cytotoxicity (signal decrease), % at 8.35 µM;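 active = mean signal decrease across replicates above about 35% based on untreated-well scatter, with enough replicates individually passing, limit read from the data; inconclusive = no rule stated though some were filed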;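 note: 0% = median of neutral control wells and 100% = median of positive control wells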
# NIH3T3 tox 2: NIH/3T3 fibroblast cytotoxicity, confirmation, cytotoxicity control, cell-based, cherry-pick, single point, set 2; shares compounds with T cruzi growth-1; NIH/3T3 viability, CellTiter-Glo ATP luminescence, 90 h; inhibition, % at 24.9 µM; 5,600 compounds, 56% hits;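 active = mean loss of cell viability signal at or above a set limit, and enough replicates individually reaching it; inconclusive = meets only the mean limit or only the replicate share; inactive = meets neither condition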;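 note: 0% = median of neutral control wells and 100% = median of positive control wells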
# Active calls of the source: *; ? = inconclusive; / = no result shown; + = active, no number.
SMILES,GASC1 inh,Pf Dd2 inh,T cruzi growth-1,IDH1 mut inh,T cruzi growth-2,T cruzi growth-3,NIH3T3 tox,NIH3T3 tox 2
CC(C)C#Cc1ccc2c(c1)O[C@@H](CN(C)Cc1ccccc1)[C@H](C)CN([C@@H](C)CO)S2(=O)=O,-1,-52,88,-1,/,/,/,/
Cc1cc(NC(=O)C2C(=O)c3ccccc3S(=O)(=O)N2C)no1 (stereo unspecified),/,/,/,-1,/,/,/,/
COc1ccccc1NC(=O)N1CCCCN2[C@H](CO)[C@@H](c3ccc(C#Cc4ccccc4)cc3)[C@H]2C1,-2,-73,112*,/,102*,102*,119*,105*
CC(C)(C)OC(=O)NC/C=N/NC(=O)CCCCCCC(=O)O,/,/,/,0,/,/,/,/
C[C@H]1CN([C@@H](C)CO)S(=O)(=O)c2ccc(C#Cc3cccnc3)cc2O[C@H]1CN(C)C(=O)Nc1ccc2c(c1)OCO2,-1,?,102*,/,64,43,8,11
C/C=C/c1ccc2c(c1)O[C@@H](CN(C)C(=O)Cc1ccncc1)[C@@H](C)CN([C@H](C)CO)S2(=O)=O,-4,-58,-11,0,/,/,/,/
O=C(NO)c1ccc(C(=O)N/N=C/Cc2ccccc2)cc1,/,/,/,0,/,/,/,/
COC(=O)c1ccc(CSc2nnc(CN3CCOCC3)n2C)cc1,/,/,/,0,/,/,/,/
Cc1ccc(-c2ccc([C@H]3[C@H]4CN(C(=O)c5ccc(F)cc5)CCCCN4[C@H]3CO)cc2)cc1,-1,2,102*,/,103*,32,16,103*
CC1(C)Cc2c(c(N3CCOCC3)nc3sc4c(=O)[nH]nnc4c23)CO1,/,/,/,0,/,/,/,/
CCc1nnc(SCC(=O)Nc2cccc([N+](=O)[O-])c2)o1,/,/,/,2,/,/,/,/
COc1ccc(NC(=O)C(C)Oc2cc(C)c(Cl)c(C)c2)c([N+](=O)[O-])c1 (stereo unspecified),/,/,/,0,/,/,/,/
CC(C)C#Cc1ccc2c(c1)O[C@H](CN(C)C(=O)c1ccccc1)[C@@H](C)CN([C@H](C)CO)S2(=O)=O,2,-65,115*,0,105*,61,0,30*
COc1cc(O)c2c(c1)O[C@H](c1ccc(O)c(O)c1)[C@@H](OC(C)=O)C2=O,/,/,/,-1,/,/,/,/
O=C(C1CCOCC1)N1CC[C@@H]2[C@H]1c1cc(-c3ccc(F)cc3)ccc1N[C@@H]2CO,3,4,105*,/,?,82,-9,23
N#Cc1cccc(-c2ccc([C@@H]3[C@@H]4CN(S(=O)(=O)c5ccc(-c6ccccc6)cc5)C[C@H]3N4)cc2)c1,-59,-72,/,/,/,/,/,/
COc1ccccc1C#Cc1ccc([C@@H]2[C@H](CO)N3CCCCN(S(C)(=O)=O)C[C@@H]23)cc1,2,-48,91,/,/,/,/,/
C[C@H](CO)N1C[C@H](C)[C@@H](CN(C)C(=O)Cc2ccncc2)Oc2cc(C#CC3CC3)ccc2S1(=O)=O,-3,-16,97*,?,102*,58,6,9
CC(=O)OC1CC2(C)C3CC=C4C(CC(O)C(O)C4(C)C)C3(C)CCC2(C)C1C(C)(O)C(=O)CCC(C)(C)O (stereo unspecified),/,/,/,0,/,/,/,/
COc1cccc(-c2ccc([C@@H]3[C@@H](C#N)N(C(=O)Cc4ccncc4)[C@@H]3CO)cc2)c1,-7,-46,75,/,/,/,/,/
Cc1c(CCC(=O)O)c(=O)oc2cc(OCc3ccc(Cl)c(Cl)c3)ccc12,/,/,/,0,/,/,/,/
O=C(Nc1cccc(F)c1)N1CCCCN2[C@H](C1)[C@@H](c1ccc(-c3ccccc3F)cc1)[C@@H]2CO,0,-9,101*,/,?,?,96*,102*
CC(C)NC(=O)N1[C@H](CO)[C@H](c2ccc(C#CC3CC3)cc2)[C@@H]1C#N,-1,2,76,/,/,/,/,/
C[C@@H]1CN([C@H](C)CO)C(=O)c2cc(C#Cc3ccccn3)cnc2O[C@H]1CN(C)Cc1cncnc1,1,10,104*,0,107*,55,13,18
COc1ccccc1OCC(=O)Nc1c[nH]c(=O)[nH]c1=O,/,/,/,-1,/,/,/,/
SMILES,GASC1 inh,Pf Dd2 inh,T cruzi growth-1,IDH1 mut inh,T cruzi growth-2,T cruzi growth-3,NIH3T3 tox,NIH3T3 tox 2
C[C@H]1CN([C@@H](C)CO)S(=O)(=O)c2ccc(C#CCC3CCCC3)cc2O[C@@H]1CN(C)C(=O)CC1CC1,/,-66,121*,0,103*,113*,-22,105*
C[C@@H]1CN([C@@H](C)CO)C(=O)c2cc(NC(=O)Cc3ccccc3)ccc2O[C@@H](C)CCCCO[C@@H]1CN(C)S(=O)(=O)c1ccc(Cl)cc1,-1,-85*,111*,/,101*,65,-3,-2
C[C@@H]1CCCCO[C@H](CN(C)Cc2ccc3c(c2)OCO3)[C@@H](C)CN([C@H](C)CO)C(=O)c2cc(NC(=O)Nc3ccc(C(F)(F)F)cc3)ccc2O1,-1,-47,?,3,94,113*,19,102*
O=S(=O)(c1ccccc1)N1CC[C@@H]2[C@H](CO)Nc3ccc(-c4ccccc4F)cc3[C@@H]21,-3,27,109*,/,90,97*,23,52*
CCCC#Cc1cnc2c(c1)C(=O)N([C@H](C)CO)C[C@H](C)[C@H](CN(C)S(=O)(=O)c1ccccc1)O2,0,-54,46,1,/,/,/,/
COc1ccc(NC(=O)Nc2ccc3c(c2)C(=O)N([C@H](C)CO)C[C@H](C)[C@H](CN(C)S(=O)(=O)c2cccs2)OCCCC[C@H](C)O3)cc1,0,-27,103*,2,107*,38,6,30*
C[C@@H]1CCCCO[C@@H](CN(C)S(=O)(=O)c2ccc(Cl)cc2)[C@H](C)CN([C@H](C)CO)C(=O)c2cc(NS(=O)(=O)c3cccs3)ccc2O1,-1,/,?,/,105*,86,-11,-10
CCn1c(SCC(=O)c2cccc([N+](=O)[O-])c2)nnc1-c1cccnc1,/,/,/,0,/,/,/,/

# Bioassay records (PubChem BioAssay)
